Assay outcomes as filed in PubChem.
CHO parental Ca: ATP-evoked calcium signal inhibitors, parental CHO, primary screen, counter-screen for OX1R antagonist project, cell-based, fluorescence, Fluo-8 calcium dye; parental CHO-K1, ATP-induced calcium, Fluo-8 fluorescence; inhibition, % at 5.6 µM; 330,000 compounds, 0.63% hits;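 active = inhibition above that plate's mean sample inhibition plus 3 SD, cut at about 26% in these data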;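 also: 0% = ATP-challenged DMSO wells and 100% = DMSO wells without ATP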
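Test system: untransfected parental CHO cell line. Compound: one dose, 5.6 µM nominal. Detection: intracellular calcium via Fluo-8 no-wash fluorescent dye. Measure: % inhibition. Benchmarks: ATP-challenged DMSO wells low, unchallenged DMSO wells high.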
TAAR1 agonist: human TAAR1 agonists, primary screen, Fluo-8 calcium fluorescence, CHO RD-HGA16 cells. vehicle wells 0%, saturating PEA agonist 100%. 360,000 compounds, 0.99% hits. Trace amine-associated receptor 1 (Homo sapiens), Q96RJ0. activation, % at 3 µM;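 active = activation above the mean activation of all test compounds in the run plus 3 SD, cut at about 38% in these data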
Target sequence (Q96RJ0 whole entry, looked up): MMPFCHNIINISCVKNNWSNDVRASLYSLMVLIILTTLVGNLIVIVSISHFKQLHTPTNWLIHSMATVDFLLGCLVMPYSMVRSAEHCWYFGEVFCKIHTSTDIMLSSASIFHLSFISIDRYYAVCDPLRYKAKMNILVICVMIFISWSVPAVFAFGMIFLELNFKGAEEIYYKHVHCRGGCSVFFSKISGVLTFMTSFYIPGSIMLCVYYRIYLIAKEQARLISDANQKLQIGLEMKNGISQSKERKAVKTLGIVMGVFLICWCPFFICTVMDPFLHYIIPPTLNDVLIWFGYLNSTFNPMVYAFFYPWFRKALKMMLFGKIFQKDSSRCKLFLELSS
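Assay system – CHO-derived RD-HGA16 cells with stable Gα16 and human TAAR1 · Compound dosing – one-point dosing at 3 µM (nominal) · Incubation – 17-24 h seeding, 75 min 37 °C dye, 30 min RT · Measured by – kinetic Fluo-8 calcium fluorescence · Control set – DMSO vehicle as 0%, PEA at EC100 as 100% · Repeats – single well for each compound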
OX1R antag-1: OX1R (HCRTR1) antagonists, primary screen, fluorescence, CHO/OX1R cells, Fluo-8 calcium, orexin A. Fluo-8 calcium fluorescence. AID 434989, 2010. 330,000 compounds, 0.43% hits. inhibition, % at 5 µM;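 active = inhibition above its plate's threshold, mean inhibition of all tested compounds on the plate plus 3 SD, cut at about 37% in these data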;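 also: 0% = orexin A challenge wells and 100% = SB-334867-A antagonist wells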
OX1R antag-2: antagonists of human orexin 1 receptor (OX1R); Orexin/Hypocretin receptor type 1 (Homo sapiens), O43613; OX1R-expressing cells, FRET antagonist read-out; inhibition, % at 6.6 µM; 330,000 compounds, 1.8% hits; AID 485270, 2010; in the data active = inhibition mostly above about 38%, no sharp cut-off; inactive = mostly below about 40%;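 also: 0% = agonist challenge alone and 100% = reference antagonist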
TAAR1 antag: human TAAR1 antagonists, primary screen, Fluo-8 calcium fluorescence, CHO RD-HGA16 cells; Trace amine-associated receptor 1 (Homo sapiens), Q96RJ0; antagonist; inhibition, % at 3 µM; 360,000 compounds, 1.5% hits;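 active = inhibition above a per-plate cutoff, the mean inhibition of test compounds on that plate plus 3 SD, cut at about 49% in these data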;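 also: 0% = DMSO plus EC80 beta-PEA response and 100% = DMSO alone without agonist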
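Test system: CHO RD-HGA16 cells bearing hTAAR1 | Reagent: β-PEA, EC80 | Compound dosing: 3 µM, single point | Schedule: Dye loading 75 min at 37 °C, then 30 min room temperature | Signal: Calcium fluorescence with Fluo-8 | Evaluation: Percent inhibition of PEA-evoked calcium signal, max/basal emission ratio | Control set: DMSO-only wells and EC80 β-PEA-stimulated wells | Repeats: Singlicate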
GalR3 antagonist: GalR3 antagonists in HEK293 cells, primary screen, cell-based, fluorescence readout; Galanin receptor type 3 (Homo sapiens), O60755; HEK293 GalR3-CNG cAMP membrane potential fluorescence; galR3 body fused to GalR1 C-terminus; inhibition, % at 3 µM; 360,000 compounds, 0.44% hits; AID 651719, 2012;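 active = inhibition above the screen-wide average plus 3 SD, cut at about 13% in these data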;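 also: forskolin and galanin both at EC90 stimulate the cells; cAMP rise reported by CNG channel membrane potential dye signal; 0% = forskolin plus galanin with DMSO and 100% = forskolin alone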
Target sequence (O60755 1-299 limits assumed): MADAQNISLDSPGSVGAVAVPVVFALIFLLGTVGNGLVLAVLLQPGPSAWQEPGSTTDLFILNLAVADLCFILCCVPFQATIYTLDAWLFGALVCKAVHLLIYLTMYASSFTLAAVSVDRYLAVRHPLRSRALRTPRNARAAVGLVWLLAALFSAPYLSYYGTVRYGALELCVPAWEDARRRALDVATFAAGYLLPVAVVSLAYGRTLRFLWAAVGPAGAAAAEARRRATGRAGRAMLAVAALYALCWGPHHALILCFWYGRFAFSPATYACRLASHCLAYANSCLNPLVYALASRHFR
TAAR1 ag confirm: human TAAR1 agonists, retest of hits, confirmation, Fluo-8 calcium fluorescence, CHO RD-HGA16 cells; activation, % at 3 µM; 2,400 compounds, 82% hits; scaled: DMSO 0%, maximal phenethylamine 100%; shares compounds with TAAR1 agonist; AID 651783, 2012;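 active = activation above a cutoff set at the run's mean compound activation plus 3 SD, cut at about 39% in these data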
Ga16 ag counter: nonselective calcium mobilization agonists, CHO-Ga16 cells, counter-screen for hTAAR1 agonist project, cell-based, fluorescence, CHO-Ga16 parental line; Fluo-8 calcium fluorescence; normalized to maximal ATP response, DMSO zero; AID 651787, 2012; 2,400 compounds, 50% hits; activation, % at 3 µM; shares compounds with TAAR1 agonist;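 active = activation above the run cutoff, the mean activation over all tested wells plus 3 SD, cut at about 12% in these data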;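 also: 0% = DMSO wells and 100% = maximal ATP response on the peak over basal ratio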
TAAR1 desensitize: TAAR1 desensitization by agonist hits, confirmation, counter-screen for TAAR1 agonist project, cell-based, fluorescence, tachyphylaxis; shares compounds with TAAR1 agonist; CHO RD-HGA16 hTAAR1, Fluo-8 calcium, beta-PEA response inhibition; inhibition, % at 3 µM; 2,400 compounds, 46% hits; AID 651951, 2012;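 active = inhibition above the run cutoff, the mean inhibition of all test compounds plus 3 SD, cut at about 49% in these data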;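 also: beta-PEA stimulus applied at its EC80; loss of beta-PEA calcium signal after compound pretreatment read as receptor desensitization; 0% = DMSO with beta-PEA at EC80 and 100% = DMSO alone without agonist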
Ga16 antag count: inhibition of ATP-evoked calcium response in CHO-Ga16 cells, counter-screen for TAAR1 agonist project, cell-based, fluorescence | 2,400 compounds, 39% hits | CHO-Ga16 ATP-induced calcium, Fluo-8 fluorescence | shares compounds with TAAR1 agonist | inhibition, % at 3 µM;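 active = inhibition above the plate's mean compound inhibition plus 3 SD, computed per plate, cut at about 22% in these data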;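 also: 0% = EC80 ATP with DMSO and 100% = DMSO wells without ATP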
The depositor's hits bear a star; / = no result given. Sampled rows, rich in hits. Any-hit rate of the full collection: about 4.2%.

SMILES	CHO parental Ca	TAAR1 agonist	OX1R antag-1	OX1R antag-2	TAAR1 antag	GalR3 antagonist	TAAR1 ag confirm	Ga16 ag counter	TAAR1 desensitize	Ga16 antag count
COc1ccccc1NC(=O)COC(=O)c1cc2ccccc2cc1O	-22	12	-11	9	38	-2	/	/	/	/
COc1ccc(C(=O)CSc2nnc(-c3cnccn3)n2Cc2ccco2)cc1	-7	1	-21	17	15	-4	/	/	/	/
COc1ccc(/C=C/C(=O)NC(=S)NNC(=O)c2c(-c3ccccc3)noc2C)cc1	-4	93*	-7	-1	49*	2	68*	66*	52*	52*
C=CCN(c1ccc(OC)cc1)S(=O)(=O)c1ccc(Cl)c(C(=O)OCC(=O)c2c(N)n(C)c(=O)n(C)c2=O)c1	/	1	/	/	22	-4	/	/	/	/
CCOc1ccccc1CN1CCNC(=O)C1CC(=O)N(C)CCc1ccccn1 (stereo not drawn)	-9	54*	-6	8	-20	3	60*	6	18	1
O=C(NCc1nc2ccccc2[nH]1)C1=C[C@H](c2coc3ccccc3c2=O)C[C@H](OCc2ccc(CO)cc2)O1	-18	11	-30	11	36	6	/	/	/	/
CCCCc1c(Cc2cccc(F)c2)ncn1CCc1ccccc1OC	/	48*	/	/	32	-7	48*	11	50*	33*
Cc1ccc2nc(N3CCN(C)CC3)c(C#N)cc2c1	2	24	-3	21	-1	-2	/	/	/	/
CCCn1c(=O)c(C(=O)NNC(=O)c2ccccc2Cl)c(O)c2ccccc21	-10	112*	-7	22	55*	-7	72*	65*	36	26*
CCOC(=O)c1c(C)cc(O)cc1O	/	0	/	/	-16	-4	/	/	/	/
CCCCC(CC)C1OCC(CN2CCCCC2)O1 (stereo not drawn)	-8	-1	-14	6	-7	-2	/	/	/	/
COc1cc(CNCCc2c[nH]c3ccccc23)ccc1OCc1ccc(F)cc1	11	60*	10	10	50*	-7	54*	30*	52*	49*
COc1cc(OC)cc(C(=O)NC(C(=O)OCn2nnc3ccccc3c2=O)C(C)C)c1 (stereo not drawn)	-19	3	-44	7	-14	-7	/	/	/	/
CCN(CC(=O)NCc1ccc(Cl)cc1)S(=O)(=O)c1ccc(F)cc1	-8	-2	-27	14	-10	-8	/	/	/	/
Cc1cc(C)c2c(=O)n(CC(=O)NC3CCCC3)sc2n1	4	57*	8	1	48	-10	62*	34*	59*	39*
O=C(NCCc1ccccc1)C(NS(=O)(=O)c1cccc2nsnc12)c1ccccc1 (stereo not drawn)	-18	41*	-15	74*	11	-12	76*	-1	41	11
O=C(NCCc1ccc(Cl)cc1)c1ncn[nH]1	-5	48*	1	27	-13	-4	46*	3	7	4
CCCN1C(=O)c2cc(C(=O)O)ccc2C1O (stereo not drawn)	0	0	-14	0	4	/	/	/	/	/
O=C(N/N=C/c1ccc(O)cc1)c1ccc(COc2cc(Cl)ccc2Cl)o1	59*	93*	67*	5	76*	-3	98*	69*	87*	59*
O=C(OCC(=O)N1CCCCCC1)c1cccnc1Cl	3	28	0	3	7	-6	/	/	/	/
Cc1ccc(C(c2nnnn2C2CCCC2)N2CCc3ccccc32)cc1 (stereo not drawn)	7	-2	-19	24	-16	-4	/	/	/	/
O=c1[nH]ncc2c3ccccc3n(Cc3cccc(Cl)c3)c12	-17	54*	-6	28	27	-2	4	2	11	10
O=C(Nc1cccc(S(=O)(=O)NC2=NCCCCC2)c1)C1COc2ccccc2O1 (stereo not drawn)	-20	3	-23	-14	-35	1	/	/	/	/
C=C(C)CN(CC)C(=O)CC1C(=O)NCCN1CC(C)(C)C (stereo not drawn)	-2	0	-28	14	-45	7	/	/	/	/
N#C/C(=C\c1ccccc1)C(=O)Nc1cc(S(=O)(=O)N2CCOCC2)ccc1N1CCCC1	-2	11	-12	8	-15	0	/	/	/	/
